Scp1 inh – Scp-1 phosphatase inhibitors, primary screen, biochemical, colorimetric, uHTS; hit rate 0.88% among 340,000; Carboxy-terminal domain RNA polymerase II polypeptide A small phosphatase 1 (Homo …; inhibition, % at 20 µM; Recombinant Scp1, phosphopeptide, malachite green phosphate absorbance; AID 493091, 2011;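 active = inhibition above about 50% at 20 µM, limit read from the data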;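 note: plate controls were DMSO wells with enzyme for no effect and wells lacking enzyme for full effect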
Target sequence (Q9GZU7 76-261 limits assumed): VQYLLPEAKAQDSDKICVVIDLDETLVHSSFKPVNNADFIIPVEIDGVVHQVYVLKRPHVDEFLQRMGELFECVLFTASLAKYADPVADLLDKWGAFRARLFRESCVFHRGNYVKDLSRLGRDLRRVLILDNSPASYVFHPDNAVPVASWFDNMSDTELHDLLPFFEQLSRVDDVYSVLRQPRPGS
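Material: truncated SCP-1 phosphatase (76-261aa) / Buffer or medium: 50 mM Tris acetate pH 5.5, 0.005% Tween-20, 10 mM MgCl2 / Compound dosing: one concentration, 20 µM, with 1.0% DMSO / Incubation: 45 min room-temperature reaction, 5 min colour, 30 min stabiliser / Detection: colorimetric free-phosphate detection, absorbance 630 nm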
DNMT1 inh – human DNMT1 methyltransferase inhibitors, primary screen, biochemical, molecular beacon, fluorescence, HinP1I cleavage, uHTS | hit rate 0.83% among 360,000 | DNA (cytosine-5)-methyltransferase 1 (Homo sapiens), P26358 | AID 588458, 2011 | inhibition (reported as % activation of signal), % at 10 µM; in the data active = inhibition above about 50%
SUMO1 PPI mod – modulators of SUMO1 protein-protein interactions, primary screen, biochemical, uHTS; SUMO1 binding to a labelled peptide, TR-FRET, 1 h; inhibition, % at 20 µM; hit rate 0.33% among 360,000; AID 602429, 2012; in the data active = inhibition above about 37%
Target sequence (P63165 whole entry, looked up): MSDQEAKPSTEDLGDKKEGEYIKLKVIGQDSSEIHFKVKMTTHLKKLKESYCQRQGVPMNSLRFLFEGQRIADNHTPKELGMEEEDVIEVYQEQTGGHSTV
LMPTP block – LMPTP phosphatase inhibitors, primary screen, biochemical, fluorescence intensity, uHTS. hit rate 0.22% among 360,000. recombinant LMPTP-A, OMFP fluorogenic substrate. AID 651560, 2012. inhibition, % at 20 µM;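 active = compounds that cut the enzyme signal by at least half of the control window in the single-dose screen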;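 note: plate controls were DMSO wells with enzyme plus substrate for no effect and substrate without enzyme for full effect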
Target sequence (P24666 whole entry, looked up): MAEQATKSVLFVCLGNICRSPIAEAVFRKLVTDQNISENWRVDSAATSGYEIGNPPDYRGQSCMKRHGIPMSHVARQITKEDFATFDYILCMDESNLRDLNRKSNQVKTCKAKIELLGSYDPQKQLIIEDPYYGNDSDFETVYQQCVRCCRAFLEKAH
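Material: LMPTP-A; amount: 0.625 nM enzyme; doses: single 20 µM dose; times: reaction 50 min, room temperature, dark; technique: fluorescence intensity of OMFP turnover product; benchmarks: no-enzyme and uninhibited controls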
STEP inh – STEP phosphatase inhibitors, primary screen, biochemical, fluorescence intensity, uHTS; recombinant STEP, OMFP fluorogenic substrate; inhibition, % at 20 µM; hit rate 0.25% among 360,000; AID 588621, 2011;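 active = inhibition at 20 µM, scaled per plate between control wells, above about 37%, limit read from the data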;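 note: 0% = DMSO with enzyme and substrate and 100% = substrate only without enzyme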
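System: STEP (striatal-enriched tyrosine phosphatase) enzyme, cell-free; medium: Bis-Tris pH 6.0 buffer with DTT, detergent; dosing: 20 µM, 1% DMSO; times: reaction 20 min, ambient temperature; detection: fluorescence, 480/540 nm; read-out basis: normalized % inhibition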
Scp-1 conf – Scp-1 phosphatase inhibitors, retest, confirmation, biochemical, colorimetric, single concentration | hit rate 61% among 2,500 | inhibition, % at 20 µM | AID 540281, 2011 | shares compounds with Scp1 inh | recombinant SCP-1 catalytic domain, phosphate release, malachite green absorbance;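 note: plate controls were DMSO with enzyme for no effect and buffer wells lacking enzyme for full effect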
MG interference – colorimetric readout interference by compounds, confirmation, artefact control for Scp-1 inhibitor project, biochemical, single concentration; Colorimetric interference counterscreen, malachite green absorbance 630 nm; apparent inhibition (interference), % at 20 µM; shares compounds with Scp1 inh; 2,500 tested, under 10 active;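 note: compounds added after enzyme reaction finished so only phosphate colour detection is probed; plate controls were DMSO wells with completed Scp-1 reaction for no effect and substrate wells lacking enzyme for full effect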
Scp-1 Tm shift – Scp-1 binding by thermal shift, confirmation, orthogonal assay for Scp-1 inhibitor project, biophysical, differential scanning fluorimetry | shares compounds with Scp1 inh | Recombinant SCP1, Sypro Orange thermal shift Tm | thermal shift relative to vanadate control, % at 40 µM | hit rate 25% among 1,500;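 active = substances whose mean melting-temperature shift, as a percentage of the reference inhibitor's shift, reaches about 5.3%, limit read from the data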;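 note: 0% = Tm of DMSO wells and 100% = Tm with sodium orthovanadate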
* marks the source's active call; other numbers are inactive results; / = no result given. The list is not random: actives were taken first. Their share in the collection is about 1.7%.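 Rule for the calls, unless noted: active = inhibition of at least 30% at 20 µM; inactive = the rest.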

SMILES | Scp1 inh | DNMT1 inh | SUMO1 PPI mod | LMPTP block | STEP inh | Scp-1 conf | MG interference | others
CCCOC(=O)c1ccc(OCC(O)CN2C(=O)NC(C)(C)C2=O)cc1 (configuration not stated) | 65* | 1 | -3 | 0 | -1 | -8 | -7
COc1ccc(NC(=O)c2cc(C3CCCCN3C(=O)c3ccccc3)on2)c(C)c1 (configuration not stated) | / | 1 | 3 | -1 | -3 | / | /
Cc1ccc(S(=O)(=O)N2CCN(C(=O)COC(=O)CCOc3ccccc3C)CC2)c(C)c1 | 66* | -1 | 0 | 0 | 0 | 86* | -17 | Scp-1 Tm shift=-20
O=C(NNC(=O)c1ccc(NC(=O)c2ccccc2)cc1)Nc1ccccc1 | 51* | 14 | -1 | 14 | 6 | 67* | -11 | Scp-1 Tm shift=-12
COc1ccc(OC)c(C2C(C(=O)c3ccccc3)=C(C)Nc3nc4ccccc4n32)c1 (configuration not stated) | 28 | 6 | -2 | 1 | -1 | / | /
CS(=O)(=O)c1ccc(-c2sc3cc4c(cc3c2C(=O)NN2CCOCC2)OCO4)cc1 | 101* | 5 | -18 | -1 | -1 | 86* | -7 | Scp-1 Tm shift=-20
O=C(N/N=C/c1cc(Cl)cc([N+](=O)[O-])c1O)c1cc(-c2ccccn2)nc2ccccc12 | 104* | -9 | 11 | 0 | 15 | 88* | -10 | Scp-1 Tm shift=12*
Cn1c(=O)c2cc(S(=O)(=O)NC(C(=O)Nc3cccnc3)c3ccccc3)ccc2n(C)c1=O (configuration not stated) | -10 | 1 | 7 | -1 | 4 | / | /
O=C(Oc1cccc([N+](=O)[O-])c1)c1ccc2c(=O)n3c(nc2c1)CCC3 | 13 | 2 | -9 | 1 | 3 | / | /
Cn1ccc2cc(-c3ccc4ncnc(NCc5cccs5)c4c3)ccc21 | 39 | -24 | 2 | 5 | 1 | / | /
O=C(Nc1ccc(S(=O)(=O)Nc2nccs2)cc1)c1ccc(=O)[nH]c1 | 70* | -1 | 32 | 6 | -2 | 60* | -12 | Scp-1 Tm shift=8.9*
Clc1cccc(Cc2c(-c3ccco3)nc3ccc(Cl)cn23)c1 | / | 45 | 6 | 1 | 5 | / | /
NCCN1C(=O)c2ccccc2C1(O)c1ccc(Cl)cc1 (configuration not stated) | / | 3 | -3 | -1 | 2 | / | /
CCc1ccc(NC(=O)CS(=O)CC(=O)Nc2ccc(F)cc2F)cc1 (configuration not stated) | 94* | 12 | -3 | 6 | 10 | 89* | -4 | Scp-1 Tm shift=-21
O=C(O)C1CC=CCC1C(=O)N1CCc2ccccc21 (configuration not stated) | 52* | 33 | -2 | 1 | 5 | 49* | 0 | Scp-1 Tm shift=0
CSCC[C@H](NC(=O)c1cccc(S(=O)(=O)N2CCCCC2)c1)c1nc2ccccc2[nH]1 | 59* | 2 | -1 | -1 | 0 | 3 | -5
O=[N+]([O-])c1ccc(C(=S)N2CCC(Cc3ccccc3)CC2)cc1 | -11 | -1 | -10 | 0 | -3 | / | /
C=CCSc1nnc(NC(=O)CSc2nc3ccccc3[nH]2)s1 | 23 | 21 | 6 | 1 | 5 | / | /
COc1ccc(CN2CCN(C(=O)Cn3nc(C(=O)O)c4ccccc4c3=O)CC2)cc1F | 57* | 0 | -13 | 0 | 0 | -4 | -11
Cc1ccc(C(=O)NCC(=O)Nc2ncccc2C)s1 | 1 | 12 | 6 | 0 | -4 | / | /
COc1ccc(C(=O)Nc2ccc3c(c2)C(=O)c2ccccc2C3=O)cc1OC | 66* | 57* | 21 | 5 | 55* | 16 | -8
O=C(/C=C/c1ccc([N+](=O)[O-])cc1)c1ccco1 | 1 | 3 | -12 | 7 | 0 | / | /
CN(C)c1ccc(NC(=S)NC(=O)/C=C/c2ccc(Cl)cc2)cc1 | -2 | 17 | -4 | 0 | 2 | / | /
Cc1c(CCC(=O)O)c(=O)oc2c(C)c3occ(-c4ccc(Cl)cc4)c3cc12 | 64* | 4 | 37 | 88* | 35 | 77* | -23 | Scp-1 Tm shift=-18
CCNc1nc(NCC)n2c(SCC(=O)Nc3ccc(OC(F)F)cc3)nnc2n1 | 68* | 49 | 20 | 4 | 2 | 39* | -11 | Scp-1 Tm shift=-13
SMILES | Scp1 inh | DNMT1 inh | SUMO1 PPI mod | LMPTP block | STEP inh | Scp-1 conf | MG interference | others
Cc1nc2nc3c(c(=O)n2[nH]1)CCC3 | -2 | 3 | 2 | -1 | 3 | / | /
CSCCC(NS(=O)(=O)c1ccc2c(c1)oc(=O)n2C)C(=O)NC1CCC(C)CC1 (configuration not stated) | -22 | -2 | 8 | -1 | 0 | 4 | -6
Cc1noc(C)c1NC(=O)N(C)C[C@@H]1Oc2ncc(Br)cc2C(=O)N([C@H](C)CO)C[C@@H]1C | / | 7 | 3 | -3 | 2 | / | /
Cc1cccc(C)c1NC(=O)CCCCCC1NC(=O)NC1C (configuration not stated) | -5 | 3 | -2 | -2 | -1 | 3 | -5
CCOC(=O)c1c(C)c(/C=N/Nc2ccccc2)n(C)c1C | -1 | -9 | -4 | 2 | -7 | / | /
Cc1nnc(NS(=O)(=O)c2ccc(N=Nc3ccc(N)nc3N)cc2)s1 | 67* | 4 | -10 | 18 | 5 | 34* | -6 | Scp-1 Tm shift=9.1*
Cc1ccc(CNC(=S)NC2CCCCC2)cc1 | 4 | 2 | -8 | 0 | 0 | / | /
COc1ccc(/C=N\NC(=O)c2ccccc2F)cc1COc1ccc(F)cc1F | -9 | -5 | 0 | 8 | 3 | / | /
COc1nc(-c2ccccc2)ccc1-c1noc(-c2ccco2)n1 | 99* | -9 | 5 | 2 | 2 | -6 | -17
O=C(COc1ccc(-n2cnnn2)cc1)Nc1cc(Cl)cc(Cl)c1 | 32 | -3 | 8 | 0 | 1 | / | /
